This sample holds only a part of the variants without activity.
B1: tRNA (parent)
chain: GUUCCGUUGGCGUAAUGGUAACGCGUCUCCCUCCUAAGGAGAAGACUGCGGGUUCGAGUCCCGUACGGAACG

Variants of: B1
Experiment: yeast fitness relative to wild type (ratio to wild type); higher = fitter; tRNA-Arg(CCU), competitive growth, 37 C, YPD
How it was run: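 Changes in genotype frequencies gave Darwinian fitness relative to wild type. Frequencies were read by 100-nucleotide paired-end sequencing of gene amplicons before and after pooled Saccharomyces cerevisiae strains, carrying tRNA-Arg(CCU) gene variants at the native locus, were competed in YPD at 37°C for 24 hours in six replicates. A genotype was kept only with ≥ 100 starting reads, and estimates < 0.5 were set to 0.5.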

| Variant | yeast fitness |
| --- | --- |
| C24G A37C C49U | ≤ 0.5 |
| C22U U35C C55A C66U | ≤ 0.5 |
| C24U C33U C61A A69U | ≤ 0.5 |
| G23A C30G | 0.527 |
| C22U C31G G38A U47A | ≤ 0.5 |
| C24G A36U A65G | ≤ 0.5 |
| G23C C29G G67U A69C | ≤ 0.5 |
| C24G C49G G68U | ≤ 0.5 |
| C24G C30U C31G G50A | ≤ 0.5 |
| C22U C49U | 0.816 |
| C24A C33U C62U | ≤ 0.5 |
| C24A U64C | 0.706 |
| C24U C31G C60A U64C | ≤ 0.5 |
| C24G C31G G50A | 0.522 |
| G23C C24A C30G A40U U47A G51C C66A A69U | 0.525 |
| C22U C30G C61U A65C C66U | ≤ 0.5 |
| C22U C33G A42C C49G G58C C62G | ≤ 0.5 |
| C22U G52C G68A | ≤ 0.5 |
| C24G C29U G51C C66U | ≤ 0.5 |
| C24U C31U A40C A57C C61A G67A | ≤ 0.5 |
| G23C A37U C46G | ≤ 0.5 |
| C24G G41C G68C | 0.592 |
| C24G U35G G48C C66U | ≤ 0.5 |
| C24G C60U G63A | ≤ 0.5 |

| Variant | yeast fitness |
| --- | --- |
| C24A G68C | 0.643 |
| C24G G44A C46U U53C | ≤ 0.5 |
| G23A C55U A57C G58A | ≤ 0.5 |
| C24U A43C | 0.786 |
| C22U U28A C55G A57C | ≤ 0.5 |
| G23A C27G C55G | ≤ 0.5 |
| C24G U28G C29G | ≤ 0.5 |
| G23C A45U A65C | ≤ 0.5 |
| G23A C27U C60G G67A | 0.549 |
| C24U C30G G51A C60U G67A | ≤ 0.5 |
| C24G C29G C33A G48A C55G G68C | ≤ 0.5 |
| G23U G63C | 0.623 |
| C22U U54A C55U | 0.776 |
| G23A C29G A45U C60G C61U | 0.557 |
| C24G C31G G68C | ≤ 0.5 |
| C24G C33G G50U U59C | ≤ 0.5 |
| C24G A37G U59A C62A G67A | ≤ 0.5 |
| C24U A42U C61U | 0.641 |
| C24U C29A A36G C55G A70C | ≤ 0.5 |
| C24A A57U | 0.681 |
| C24A A42C G67C A70U | ≤ 0.5 |
| C24G C34U U35A C55U | ≤ 0.5 |
| C24A G51A | 0.53 |
| G23C G39C G50A G68C | ≤ 0.5 |

| Variant | yeast fitness |
| --- | --- |
| C24G U54C G67C | ≤ 0.5 |
| C24G G44A C46U U53C C62U | ≤ 0.5 |
| C22U G38C C46U C66G | ≤ 0.5 |
| C24A A42G G63A | ≤ 0.5 |
| G23C G41C C49U | ≤ 0.5 |
| C22U C31A C34U A36C A45C C61U U64A | ≤ 0.5 |
| C24A C30U A45G A57U | 0.6 |
| C22U C34A G56C A57U | ≤ 0.5 |
| C24U A42U C46A C55U C61G A69C | ≤ 0.5 |
| G23A U59A | 0.791 |
| C24A A40U C49U C62A C66A | ≤ 0.5 |
| G23A A43C C66G | ≤ 0.5 |
| G23C U28C C29U A69C | ≤ 0.5 |
| C24U A45C U47A G63A | ≤ 0.5 |
| C24G A40G C66U | 0.515 |
| C24A C29G U54A | 0.568 |
| C24G A36G C55G | ≤ 0.5 |
| C24G C34G U47A C49A A65G | ≤ 0.5 |
| C22U G52A C61U | ≤ 0.5 |
| C22U C46G C49A C60A A70C | ≤ 0.5 |
| C24U C30U A57C | ≤ 0.5 |
| G23U A57U | 0.614 |
| C24G A36U A37C A65C | ≤ 0.5 |
| C24G A42C C60U U64A | 0.562 |

| Variant | yeast fitness |
| --- | --- |
| G23A U26A G50C U53C | ≤ 0.5 |
| C22U G52A A57U | ≤ 0.5 |
| C24G A42G C55G | ≤ 0.5 |
| C24U C29U C46U | 0.554 |
| C24U C46A A57G | 0.749 |
| C24U C30G C46G G52A G58A | 0.559 |
| C24A C33A C46U | 0.534 |
| G23A C30U U35C G48C U59A C66U | 0.526 |
| G23A A40G G41A A45U G51C | ≤ 0.5 |
| C24G A37U C49U U59A | ≤ 0.5 |
| G23A C29G A45U C62U | ≤ 0.5 |
| C24U C27A | 0.882 |
| C24G C55G C66U | ≤ 0.5 |
| G23C C55G | ≤ 0.5 |
| G23A G51A C61A C66A | 0.545 |
| C24U C49A G67C | 0.527 |
| C24U C49A G67A | 0.547 |
| C24A C30U | 0.538 |
| C24G C60A | 0.576 |
| C22U C30G C49U | ≤ 0.5 |
| C24A G39A | 0.66 |
| G23A C29G A57G C66G | ≤ 0.5 |
| C22U U47G | 0.611 |
| C24A C29A G44A C46G G50A A65U | 0.556 |

| Variant | yeast fitness |
| --- | --- |
| G23A C30U U35C G67U A69C | ≤ 0.5 |
| C24G A70G | 0.564 |
| G23C G51C | ≤ 0.5 |
| G23C C24U C46U U47C | 0.684 |
| C24U A40C G48A | 0.634 |
| G23C C31A A36U | ≤ 0.5 |
| C22U C49G U53A | 0.558 |
| C24U A45C G63A | 0.601 |
| C22U C30U A57G | ≤ 0.5 |
| G23C U54C C66U | ≤ 0.5 |
| G23C U32A C61U | ≤ 0.5 |
| C22U G23C G52C | ≤ 0.5 |
| C24U A45G A69U | 0.888 |
| C24G A36U A42U C49G U53A G58A C60A | ≤ 0.5 |
| G23A C30U C55G A57C C61A | ≤ 0.5 |
| G23A C29U C60U A65U | ≤ 0.5 |
| C24U C29A C33U | ≤ 0.5 |
| G23C C29U G44A C62U | ≤ 0.5 |
| C24A U26G A43C G68C | ≤ 0.5 |
| C24G U32C A42G | 0.574 |
| C24G C31U C61A | ≤ 0.5 |
| C22U U32C | 0.902 |
| C24G A36G A57G | 0.533 |
| C24A C34U A43U C49G C62G | ≤ 0.5 |

| Variant | yeast fitness |
| --- | --- |
| C24G A36G A65U G68C | ≤ 0.5 |
| C24U A45C | 0.971 |
| C24G C29G G39C C55A | 0.592 |
| G23A A45U G56A | 0.727 |
| C24G C34G A70C | ≤ 0.5 |
| C24U A37G A70U | 0.536 |
| C24U C46A C62A A69C | 0.573 |
| G23A G52A | 0.546 |
| C24G A37G U47C U59A G67A | ≤ 0.5 |
| C24G G50A C55U A69C A70U | ≤ 0.5 |
| C24U A70C | 1.04 |
| C24G A37G U59A G67A | 0.548 |
| G23A A43C U59A | 0.639 |
| C22U G52A C55A A69C | ≤ 0.5 |
| G23C C29G A43U | ≤ 0.5 |
| C24G C49U C55G G58A | 0.764 |
| C24A C30U C33A G41C A42U | ≤ 0.5 |
| C24U A37C G50C A69U | ≤ 0.5 |
| G23A C34A | 0.523 |
| G23A C30U U35C | ≤ 0.5 |
| C24G A42G A57G | ≤ 0.5 |
| C24G C29G G48A | ≤ 0.5 |
| C22U U26A G67C | ≤ 0.5 |
| C22U G25A U26G C62U A65U | 0.51 |

| Variant | yeast fitness |
| --- | --- |
| C22U U28G A45G G67U | ≤ 0.5 |
| C24U A57C C61U | ≤ 0.5 |
| G23A U54A G67A | ≤ 0.5 |
| C24A C27A U28A C55G | ≤ 0.5 |
| C24A C49U C55U | ≤ 0.5 |
| C24G C30G C62U G68C | ≤ 0.5 |
| C24U C29G C31U U64A | ≤ 0.5 |
| C24G C34G A36G U53A | ≤ 0.5 |
| C24G C34U A45C | ≤ 0.5 |
| C24G U64A C66A | ≤ 0.5 |
| C22U C62G A69U | 0.586 |
| C24G A65C | 0.648 |
| C22U U28G U32A | ≤ 0.5 |
| C24G A45U U54A | ≤ 0.5 |
| G23C C30G C46U A65G A70U | 0.63 |
| C24U C30A C60U | ≤ 0.5 |
| G23C G39C | 0.53 |
| C24U A37U | 0.652 |
| C24A U26C | 0.678 |
| C24G A57C C61U | ≤ 0.5 |
| C24A A42C | 0.713 |
| G23A C62U A65C | 0.582 |
| C24A C62A | 0.598 |

Reference: the RNAGym collection of RNA variant scans (doi:10.1126/science.aae0568)
